Measurements from ChEMBL document CHEMBL5335782, “Discovery of new imidazotetrazinones with potential to overcome tumor resistance” (Eur J Med Chem, 2023).
Active and inactive are the calls of the source. No cut-off for these calls is given here.

Experiments:
[1] = Antiproliferative activity against human U373V cells assessed as inhibition of cell growth measured […] by MTT assay; format: functional
Summary of the method: (§1)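 Cells seeded at 6.5×10^2/well, left overnight, then exposed to vehicle or agent (n = 4-8; final 0.5–1000 μM; DMSO stocks of 50 or 10 mM diluted in medium). MTT read at time of addition and after 6 days at 37 °C, 5% CO₂. MTT 0.4 mg/mL for 4 h, formazan taken up in DMSO, A550. GI50 from non-linear regression; mean ± SD of >3 experiments.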

HCT-116 [2] = assay: Antiproliferative activity against MMR-deficient human HCT-116 cells assessed as inhibition of cell growth measured after […] by MTT assay; format: functional; summary of the method: as §1
[3] = Antiproliferative activity against MGMT-expressing human U373M cells assessed as inhibition of cell growth measured after […] by MTT assay; format: functional; summary of the method: as §1
[4] = Permeability of the compound assessed as drug recovery measured after 6 hrs by PAMPA assay; format: ADME; settings: read-out: Drug recovery
Summary of the method: (§2)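 PAMPA passive-diffusion assay run as contract research under the provider's protocols, with control compounds. After 6 h incubation, permeability (Pe) and percentage recovery determined.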

[5] = Half life in rat liver microsomes in presence of NADPH; format: ADME, Microsome
[6] = Half life in human plasma; format: ADME, cell-free
[7] = Intrinsic clearance in rat liver microsomes in presence of NADPH; format: ADME, Microsome; settings: read-out: CLH
[8] = Half life in rat liver microsomes in absence of NADPH; format: ADME, Microsome
HCT-116 [9] = assay: Induction of cell cycle arrest in MMR-deficient human HCT-116 cells at 100 uM measured after 120 hrs by propidium iodide staining based flow cytometry; format: functional
[10] = Half life in human liver microsomes in presence of NADPH; format: ADME, Microsome
U373V [11] = assay: Induction of cell cycle arrest in human U373V cells assessed as accumulation of cells at G2/M phase at 100 uM measured after 120 hrs by propidium iodide staining based flow cytometry; format: functional
[12] = Half life in human liver microsomes in absence of NADPH; format: ADME, Microsome
[13] = Half life of the compound in phosphate buffered saline at pH 5 by LC-MS analysis; format: physicochemical
Summary of the method: (§3)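 Half-life in phosphate buffers at pH 5, 6.8 or 7.4 followed by LC-MS; mean of two independent experiments.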

[14] = Half life of the compound in phosphate buffered saline at pH 6.8 by LC-MS analysis; format: physicochemical; summary of the method: as §3
[15] = Half life of the compound in phosphate buffered saline at pH 7.4 by LC-MS analysis; format: physicochemical; summary of the method: as §3
[16] = Half life of the compound in phosphate buffered saline at pH 7.4 by 1H NMR spectroscopic analysis; format: physicochemical
Summary of the method: (§4)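 Half-life followed by ¹H NMR spectroscopy in phosphate buffers at pH 7.4 or 5.5.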

[17] = Intrinsic clearance in human liver microsomes in absence of NADPH; format: ADME, Microsome; settings: read-out: CLH
U373V [18] = assay: Inhibition of cell colony formation in human U373V cells at 20 to 50 uM incubated for 24 hrs followed by drug removal and incubation in medium for 14 days; format: functional, cell-based; settings: dose 20-50 µM
Summary of the method: (§5)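 Clonogenic survival: exponentially growing cells seeded in triplicate at 400 cells/well, attached overnight, then exposed for 24 h to 0, 2, 20 or 50 μM agent. Medium then replaced with drug-free medium for 14 days, or until control colonies held ≥50 cells. Colonies fixed in cold methanol, stained with 0.5% methylene blue, counted, and expressed relative to control. 2–3 experiments.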

[19] = Ratio of permeability across dog MDCK cells transfected with MDR1 to permeability across wild type dog MDCK cells; format: ADME, cell-based, Canis lupus familiaris
[20] = Intrinsic clearance in rat liver microsomes in absence of NADPH; format: ADME, Microsome; settings: read-out: CLH
[21] = Half life in rat plasma; format: ADME, cell-free
[22] = Selectivity ratio of GI50 for cytotoxicity against human MRC5 cells to GI50 for antiproliferative activity against MMR-deficient human HCT-116 cells; format: toxicity, cell-based; settings: MRC5 cells versus MMR-deficient HCT-116 cells, read-out: RatioGI50
U373M [23] = assay: Induction of cell cycle arrest in MGMT-expressing human U373M cells at 100 uM measured after 120 hrs by propidium iodide staining based flow cytometry; format: functional
[24] = Apparent elimination half life in human plasma
[25] = Induction of cell cycle arrest in human U373V cells assessed as accumulation of cells at pre-G1 phase at 100 uM measured after 120 hrs by propidium iodide staining based flow cytometry (reference value: 1%); format: functional
[26] = Intrinsic clearance in human liver microsomes in presence of NADPH; format: ADME, Microsome; settings: read-out: CLH
[27] = Permeability of the compound measured after 6 hrs by PAMPA assay; format: ADME; settings: read-out: permeability; summary of the method: as §2
[28] = Apparent elimination half life in human
[29] = Half life of the compound in phosphate buffered saline at pH 5.5 by 1H NMR spectroscopic analysis; format: physicochemical; summary of the method: as §4
U373V [30] = assay: Inhibition of cell colony formation in human U373V cells assessed as reduction in clonogenic survival at >=10 uM incubated for 24 hrs followed by drug removal and incubation in medium for 14 days; format: functional, cell-based; summary of the method: as §5
[31] = Cytotoxicity against human MRC5 cells assessed as inhibition of cell growth measured after 7 days by MTT assay; format: toxicity, cell-based; settings: time 7 day; summary of the method: as §1
HCT-116 [32] = assay: Induction of cell cycle arrest in MMR-deficient human HCT-116 cells assessed as accumulation of cells at pre-G1 phase at 20 uM measured after 120 hrs by propidium iodide staining based flow cytometry (Rvb ~5%); format: functional
[33] = Induction of cell cycle arrest in MGMT-expressing human U373M cells assessed as accumulation of cells at G2/M phase at 20 uM measured after 120 hrs by propidium iodide staining based flow cytometry; format: functional
[34] = Stability of the compound in phosphate buffered saline at pH 7.4 by 1H NMR spectroscopy; format: physicochemical; settings: buffer; summary of the method: as §4
HCT-116 [35] = assay: Inhibition of cell colony formation in MMR-deficient human HCT-116 cells assessed as reduction in clonogenic survival at >=10 uM incubated for 24 hrs followed by drug removal and incubation in medium for 14 days; format: functional, cell-based; summary of the method: as §5
[36] = Induction of cell cycle arrest in MGMT-expressing human U373M cells assessed as accumulation of cells at G1 phase at 20 uM measured after 120 hrs by propidium iodide staining based flow cytometry (reference value: 66%); format: functional
[37] = Stability of the compound in phosphate buffered saline at pH 5.5 by 1H NMR spectroscopy; format: physicochemical; settings: buffer; summary of the method: as §4
U373M [38] = assay: Inhibition of cell colony formation in MGMT-expressing human U373M cells assessed as reduction in clonogenic survival at >=10 uM incubated for 24 hrs followed by drug removal and incubation in medium for 14 days; format: functional, cell-based; summary of the method: as §5

C#CCn1nnc2c(-c3nc(CC)cs3)ncn2c1=O
GI50 [1]: 23.5 µM | GI50 (HCT-116 [2]): 14.8 µM | GI50 [3]: 9.67 µM

C#CCn1nnc2c(-c3nc(C(F)(F)F)cs3)ncn2c1=O
GI50 [1]: 28.2 µM | GI50 (HCT-116 [2]): 21.5 µM | GI50 [3]: 25.4 µM

C#CCn1nnc2c(-c3nc(-c4ccncc4)cs3)ncn2c1=O
GI50 [1]: 23.5 µM | GI50 (HCT-116 [2]): 29 µM | GI50 [3]: 25.1 µM

C#CCn1nnc2c(-c3nc(C(C)C)cs3)ncn2c1=O
GI50 [1]: 23.6 µM | GI50 (HCT-116 [2]): 25.4 µM | GI50 [3]: 19 µM

Nc1nc[nH]c1-c1nccs1
GI50 [1]: > 100 µM | GI50 (HCT-116 [2]): 97 µM | GI50 [3]: 89.3 µM

C#CCn1nnc2c(-c3nc(C4CCC4)cs3)ncn2c1=O
GI50 [1]: 24.2 µM | GI50 (HCT-116 [2]): 20.3 µM | GI50 [3]: 25.5 µM

C#CCn1nnc2c(-c3nc(-c4ccc(S(C)(=O)=O)cc4)cs3)ncn2c1=O
GI50 [1]: 22 µM | GI50 (HCT-116 [2]): 37 µM | GI50 [3]: 14.7 µM

Cn1nnc2c(C(N)=O)ncn2c1=O [TEMOZOLOMIDE]
recovery at 6 h [4]: 65.3% | half-life [5]: > 8 h | half-life [6]: 0.33 h | microsomal CLint [7]: < 1 µL/min/mg | half-life [8]: > 8 h | GI50 [1]: 51.9 µM | Activity (HCT-116 [9]): inactive | half-life [10]: 0.848 h | Activity (U373V [11]): Active | half-life [12]: 1 h | half-life [13]: > 8 h | half-life [14]: 4.02 h | half-life [15]: 2.47 h | half-life [16]: 1.53 h | microsomal CLint [17]: 23 µL/min/mg | inhibition (U373V [18]): Active | Ratio [19]: 3.21 | microsomal CLint [20]: < 1 µL/min/mg | half-life [21]: 0.298 h | selectivity ratio [22]: 1.4 | Activity (U373M [23]): inactive | t1/2 [24]: 0.25 h | Activity [25]: 9% | GI50 (HCT-116 [2]): 291 µM | microsomal CLint [26]: 27.3 µL/min/mg | Papp at 6 h [27]: 0.63 ×10⁻⁶ cm/s | GI50 [3]: 302 µM | half-life [28]: 1.8 h | half-life [29]: > 100 h

C#CCn1nnc2c(-c3nc(CN4CCOCC4)cs3)ncn2c1=O
GI50 [1]: 23.9 µM | GI50 (HCT-116 [2]): 12.2 µM | GI50 [3]: 10.2 µM

C#CCn1nnc2c(-c3nc(C(F)(F)C(F)(F)F)cs3)ncn2c1=O
GI50 [1]: 27.1 µM | GI50 (HCT-116 [2]): 27.7 µM | GI50 [3]: 25.8 µM

C#CCn1nnc2c(-c3nccs3)ncn2c1=O
inhibition (U373V [30]): Active | GI50 at 168 h [31]: 25 µM | recovery at 6 h [4]: 17.5% | half-life [5]: 0.63 h | half-life [6]: 0.0557 h | Activity (HCT-116 [32]): >60% | microsomal CLint [7]: 37.2 µL/min/mg | half-life [8]: 1.32 h | Activity [33]: 21% | GI50 [1]: 3.59 µM | half-life [10]: 0.527 h | half-life [12]: 1.53 h | Stability [34]: Stable | half-life [13]: > 8 h | half-life [14]: 5.46 h | half-life [15]: 3.29 h | inhibition (HCT-116 [35]): Active | Activity [36]: 43% | half-life [16]: 3 h | Stability [37]: Stable | microsomal CLint [17]: 16.4 µL/min/mg | Ratio [19]: 1.11 | microsomal CLint [20]: 17.5 µL/min/mg | half-life [21]: 0.0443 h | selectivity ratio [22]: > 5 | GI50 (HCT-116 [2]): 5.35 µM | microsomal CLint [26]: 44 µL/min/mg | inhibition (U373M [38]): Active | Papp at 6 h [27]: 3.18 ×10⁻⁶ cm/s | GI50 [3]: 4.09 µM | half-life [29]: 1.07 h
